Laboratory results as given in ChEMBL document CHEMBL1154743, “A novel potent nicotinamide phosphoribosyltransferase inhibitor synthesized via click chemistry” (J Med Chem, 2010).

Experiments:
Format in all cases: functional
[1] = system: SH-SY5Y; assay: Cytotoxicity against human SH-SY5Y cells assessed as reduction of total cellular NAD(P) level at 300 nM relative to control; set-up: scale not given: the % may be the effect or the level left
How it was run: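 Total cellular NAD levels in SH-SY5Y cells screened at a single fixed concentration of 300 nM. Expressed relative to control, n = 10.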

[2] = system: HOP-62; assay: Growth inhibition of human HOP62 cells by sulforhodamine B assay
[3] = system: HOP-92; assay: Growth inhibition of human HOP92 cells by sulforhodamine B assay
[4] = system: NCI-H226; assay: Growth inhibition of human NCI-H226 cells by sulforhodamine B assay
[5] = system: NCI-H23; assay: Growth inhibition of human NCI-H23 cells by sulforhodamine B assay
[6] = system: NCI-H460; assay: Growth inhibition of human NCI-H460 cells by sulforhodamine B assay
[7] = system: COLO 205; assay: Growth inhibition of human COLO205 cells by sulforhodamine B assay
[8] = system: HCC 2998; assay: Growth inhibition of human HCC2998 cells by sulforhodamine B assay
[9] = system: HCT-116; assay: Growth inhibition of human HCT116 cells by sulforhodamine B assay
[10] = system: HT-29; assay: Growth inhibition of human HT-29 cells by sulforhodamine B assay
[11] = system: SW-620; assay: Growth inhibition of human SW620 cells by sulforhodamine B assay
[12] = system: SF-268; assay: Growth inhibition of human SF268 cells by sulforhodamine B assay
[13] = system: SF-295; assay: Growth inhibition of human SF295 cells by sulforhodamine B assay
[14] = system: M14; assay: Growth inhibition of human M14 cells by sulforhodamine B assay
[15] = system: MDA-MB-435; assay: Growth inhibition of human MDA-MB-435 cells by sulforhodamine B assay
[16] = system: SK-MEL-28; assay: Growth inhibition of human SK-MEL-28 cells by sulforhodamine B assay
[17] = system: SK-MEL-5; assay: Growth inhibition of human SK-MEL-5 cells by sulforhodamine B assay; details: read-out: LC50 (the source's name)
[18] = system: UACC-257; assay: Growth inhibition of human UACC257 cells by sulforhodamine B assay
[19] = system: UACC-62; assay: Growth inhibition of human UACC62 cells by sulforhodamine B assay
[20] = system: OVCAR-4; assay: Growth inhibition of human OVCAR4 cells by sulforhodamine B assay
[21] = system: OVCAR-5; assay: Growth inhibition of human OVCAR5 cells by sulforhodamine B assay
[22] = system: OVCAR-8; assay: Growth inhibition of human OVCAR8 cells by sulforhodamine B assay
[23] = system: SK-OV-3; assay: Growth inhibition of human SKOV3 cells by sulforhodamine B assay
[24] = system: 786-0; assay: Growth inhibition of human 786-0 cells by sulforhodamine B assay
[25] = system: ACHN; assay: Growth inhibition of human ACHN cells by sulforhodamine B assay
[26] = system: CAKI-1; assay: Growth inhibition of human Caki1 cells by sulforhodamine B assay
[27] = read-out: LC50 (the source's name)

O=C(CCCCCCCn1cc(-c2cccnc2)nn1)Nc1ccccc1-c1ccccc1 was tested, and the Activity [1] was 9.9%, the GI50 [2] was 23.8 µM and the TGI [2] was > 100 µM. The CC50 [2, 27] was > 100 µM, the GI50 [3] was 97.4 µM and the TGI [3] was > 100 µM. The CC50 [3, 27] was > 100 µM, the GI50 [4] was 15.5 µM and the TGI [4] was 51.7 µM. The CC50 [4, 27] was > 100 µM, the GI50 [5] was 15.1 µM and the TGI [5] was > 100 µM. The CC50 [5, 27] was > 100 µM, the GI50 [6] was 0.724 µM and the TGI [6] was > 100 µM. The CC50 [6, 27] was > 100 µM, the GI50 [7] was 1.18 µM and the TGI [7] was 36 µM. For the same compound, the CC50 [7, 27] was > 100 µM, the GI50 [8] was 0.7 µM and the TGI [8] was > 100 µM. The CC50 [8, 27] was > 100 µM, the GI50 [9] was 0.0403 µM and the TGI [9] was > 100 µM. The CC50 [9, 27] was > 100 µM, the GI50 [10] was 0.46 µM and the TGI [10] was > 100 µM. For the same compound, the CC50 [10, 27] was > 100 µM, the GI50 [11] was 0.0615 µM and the TGI [11] was > 100 µM. For the same compound, the CC50 [11, 27] was > 100 µM, the GI50 [12] was 24.7 µM and the TGI [12] was > 100 µM. The CC50 [12, 27] was > 100 µM, the GI50 [13] was 0.655 µM and the TGI [13] was > 100 µM. For the same compound, the CC50 [13, 27] was > 100 µM, the GI50 [14] was 0.166 µM and the TGI [14] was 20.7 µM. The CC50 [14, 27] was > 100 µM, the GI50 [15] was 0.399 µM and the TGI [15] was 13.3 µM. The CC50 [15, 27] was > 100 µM, the GI50 [16] was 1.59 µM and the TGI [16] was > 100 µM. For the same compound, the CC50 [16, 27] was > 100 µM, the CC50 [17] was 42.4 µM and the GI50 [18] was 13.3 µM. The TGI [18] was 30.3 µM, the CC50 [18, 27] was 69.3 µM and the GI50 [19] was 13.3 µM. The TGI [19] was 51.4 µM, the CC50 [19, 27] was > 100 µM and the GI50 [20] was 31.6 µM. For the same compound, the TGI [20] was > 100 µM, the CC50 [20, 27] was > 100 µM and the GI50 [21] was 0.268 µM. The TGI [21] was > 100 µM, the CC50 [21, 27] was > 100 µM and the GI50 [22] was 0.0574 µM. The TGI [22] was > 38 µM, the CC50 [22, 27] was > 100 µM and the GI50 [23] was 20.5 µM. For the same compound, the TGI [23] was > 100 µM, the CC50 [23, 27] was > 100 µM and the GI50 [24] was 7.33 µM. The TGI [24] was > 100 µM, the CC50 [24, 27] was > 100 µM and the GI50 [25] was 18.7 µM. The TGI [25] was > 100 µM, the CC50 [25, 27] was > 100 µM and the GI50 [26] was 0.776 µM. For the same compound, the TGI [26] was > 100 µM and the CC50 [26, 27] was > 100 µM.
